Compound activity from PubChem BioAssay.
Only some compounds are listed: those with a hit (about 3.7% of all), similar ones and a draw of the others.
DENV2 CPE – protects cells from dengue virus 2 cytopathic effect; DENV2-infected cells, cytopathic effect rescue, plate reader; CPE inhibition, % at 9.99 µM; 350,000 compounds, 1.7% hits; in the data active = CPE inhibition above about 20%, passing the limit was not always enough; inconclusive = no clear call, values can overlap the other calls; tested in BHK-21 cells;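 also: 0% = median of neutral control wells and 100% = median of positive control wells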
E-sel inducer – induces E-selectin expression in human endothelial cells | HUVEC E-selectin immunofluorescence imaging; normalized: neutral wells 0, TNF-alpha wells 100 | activation, % at 7.58 µM | 260,000 compounds, 0.37% hits;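 active = mean E-selectin-positive cell signal at least 10% of the positive control, reached in at least 60% of replicates, without over 20% cell loss; inconclusive = no rule given, readout overlaps actives, possibly toxicity-flagged; inactive = the rest, including those meeting only one limit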
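Test system: HUVEC | Signal: Immunofluorescence imaging | Read-out: Percent E-selectin-positive cells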
FGF22 binding – shifts melting point of recombinant human FGF22; Q9HCT0; recombinant FGF22 thermal shift, SYPRO orange fluorescence; percent of sucrose octasulfate shift, DMSO zero; activity (Tm shift, normalised), % at 9.99 µM; 340,000 compounds, 1.5% hits;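 active = mean Tm shift, scaled 0 neutral to 100 positive control, at about 1.3% or above, every replicate too, limit read from the data; inconclusive = no clear call, values can overlap the other calls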
CFTR F508del cor – correctors of CFTR F508del function in bronchial epithelial cells; CFBE cells, YFP halide quenching; stimulated with forskolin plus potentiator P3; % fluorescence drop versus neutral controls; activity (quench increase), % at 7.58 µM; 350,000 compounds, 0.36% hits;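 active = mean added fluorescence quench of at least 8% versus neutral control, with both replicates also reaching 8%; inconclusive = only one of the mean or replicate conditions met; inactive = mean below 8% and not both replicates reaching 8%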;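 also: cells transiently co-express mutant CFTR-F508del with the halide-sensitive YFP; corrector assay measuring rescue of mutant channel to the surface after 24 h compound exposure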
ERAP1 HTS inh – blocks human ERAP1 aminopeptidase activity; Q9NZ08; recombinant ERAP1, Leu-AMC fluorescence, 60 min; inhibition, % at 10.7 µM; 340,000 compounds, 0.15% hits; AID 652197;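 active = mean replicate inhibition of at least 30%, or all replicates individually reaching that 30% level; inactive = mean below 30% and not every replicate reaching it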;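 also: 0% = neutral control wells and 100% = L-leucinethiol positive control wells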
Target sequence (Q9NZ08 whole entry, looked up): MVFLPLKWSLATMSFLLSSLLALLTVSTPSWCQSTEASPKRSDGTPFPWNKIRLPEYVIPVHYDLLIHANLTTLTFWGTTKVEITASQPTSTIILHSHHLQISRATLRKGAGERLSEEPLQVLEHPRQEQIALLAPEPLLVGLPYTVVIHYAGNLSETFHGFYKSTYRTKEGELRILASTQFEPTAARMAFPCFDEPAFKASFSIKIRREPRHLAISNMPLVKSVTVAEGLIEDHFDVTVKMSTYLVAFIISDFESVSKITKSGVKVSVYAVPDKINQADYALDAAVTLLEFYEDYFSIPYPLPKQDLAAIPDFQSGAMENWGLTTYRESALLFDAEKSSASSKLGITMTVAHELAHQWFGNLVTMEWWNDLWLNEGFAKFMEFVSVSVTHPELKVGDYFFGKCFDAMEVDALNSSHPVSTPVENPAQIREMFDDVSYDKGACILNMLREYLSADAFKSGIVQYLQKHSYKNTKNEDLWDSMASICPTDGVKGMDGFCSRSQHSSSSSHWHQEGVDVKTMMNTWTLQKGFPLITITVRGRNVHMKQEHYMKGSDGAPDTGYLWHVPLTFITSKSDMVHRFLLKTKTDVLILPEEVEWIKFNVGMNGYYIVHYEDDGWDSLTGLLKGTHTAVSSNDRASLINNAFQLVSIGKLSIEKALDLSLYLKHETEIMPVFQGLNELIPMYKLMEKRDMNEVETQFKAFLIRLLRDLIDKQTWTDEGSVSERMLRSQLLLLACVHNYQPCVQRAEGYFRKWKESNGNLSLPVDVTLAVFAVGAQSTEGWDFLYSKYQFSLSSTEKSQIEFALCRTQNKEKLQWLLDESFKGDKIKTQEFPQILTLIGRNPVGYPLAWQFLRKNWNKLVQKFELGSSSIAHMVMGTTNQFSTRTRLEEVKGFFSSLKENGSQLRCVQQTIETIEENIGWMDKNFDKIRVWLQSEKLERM
* marks the source's active call; other numbers are inactive results; ? = inconclusive; . = no result given.

SMILES | DENV2 CPE | E-sel inducer | FGF22 binding | CFTR F508del cor | ERAP1 HTS inh
CC(C)NC(=O)Nc1ccc2c(c1)C(=O)N([C@@H](C)CO)C[C@H](C)[C@@H](CN(C)S(=O)(=O)c1cn(C)cn1)OCCCC[C@@H](C)O2 | -9 | . | 0 | 0 | 1
O=C(C[C@@H]1CC[C@@H]2[C@H](COC[C@H](O)CN2C(=O)Nc2ccccc2)O1)NC1Cc2ccccc2C1 | -12 | 0 | 0 | 1 | 3
COc1cccc(-c2ccc([C@@H]3[C@@H](CO)N4CCCCN(C(=O)c5ccc(F)cc5)C[C@@H]34)cc2)c1 | 5 | -1 | -1 | 0 | 0
CCS(=O)(=O)NCC[C@@H]1CC[C@@H](NS(=O)(=O)c2ccccc2C)[C@H](CO)O1 | 50* | 0 | 0 | 0 | 0
C/C=C(\C)C(=O)Nc1cccc(C2=NOC3(C2)C[C@@H](C(N)=O)N(C(=O)/C(C)=C/C)C3)c1 (some centres not stated) | 30* | 0 | 0 | 2 | -2
CCN1C(=O)c2cccc3c(S(=O)(=O)N(C(C)=O)c4ccc(OC(C)=O)cc4)ccc1c23 | -3 | -1 | 0 | 16* | -14
CCOC(=O)[C@]12CCC=C1N(CCC1=CCCCC1)C(=O)[C@H](CC(=O)NCCc1ccccc1OC)C2 | 16 | 180* | 0 | 1 | .
CC(=O)NC(c1cccs1)c1cc([N+](=O)[O-])c2cccnc2c1O (configuration not stated) | 87* | . | 0 | -1 | 2
COCCN(C(=O)C1CCN(C(=O)c2ccccc2C)CC1)c1c(N)n(CC(C)C)c(=O)[nH]c1=O | -12 | 1 | 0 | 2 | 91*
O=C(NC1CCC1)[C@H]1[C@H](CO)[C@H]2Cn3c(ccc(C4=CCCCC4)c3=O)[C@H]2N1C(=O)C1CCOCC1 | 65* | 0 | 0 | . | -2
CCCNC(=O)Nc1ccc2c(c1)OC[C@@H](C)N(CC1CCCC1)C[C@@H](C)[C@@H](OC)CN(C)C2=O | -9 | 1 | . | 3 | -2
COc1ccc(NC(=O)Nc2ccc3c(c2)C(=O)N([C@@H](C)CO)C[C@H](C)[C@H](CN(C)Cc2ccc(C(=O)O)cc2)OCCCC[C@@H](C)O3)cc1 | 59* | 0 | 0 | 1 | 1
COCC(=O)Nc1ccc2c(c1)C(=O)N(C)C[C@@H](OC)[C@@H](C)CN(C(=O)CC1CC1)[C@@H](C)CO2 | -4 | 0 | 0 | 1 | -2
CCNC(=O)OC[C@H]1O[C@H](C#Cc2ccc(C(C)(C)C)cc2)C=C[C@H]1O | 18 | 0 | 41 | -3 | 0
O=C([C@H]1[C@H](CO)[C@H]2Cn3c(cccc3=O)[C@H]2N1C(=O)CC1CC1)N1CCCCC1 | 0 | 0 | 0 | -2 | 6
C[C@@H]1CN([C@H](C)CO)C(=O)Cc2cc(NS(C)(=O)=O)ccc2O[C@@H]1CN(C)S(=O)(=O)c1ccccc1 | 0 | -2 | 0 | 0 | 4
COc1ccccc1NC(=O)N[C@@H]1CC[C@@H](CCNS(=O)(=O)c2ccc(Cl)cc2)O[C@H]1CO | 20* | 0 | 0 | 0 | -3
COc1cccc(-c2ccc3c(c2)[C@@H]2[C@@H](CCN2C(=O)Nc2ccccc2OC)[C@@H](CO)N3C)c1 | 29* | -1 | 0 | 3 | -2
O=C(CSc1nc2ccccc2c(=O)n1-c1ccc(F)cc1F)NC1CC1 | -2 | 0 | 43* | 2 | 0
CCS(=O)(=O)N1CC2(C1)[C@H](c1ccccc1)[C@H](CO)N2CCC(F)(F)F | -6 | 0 | 0 | -3 | 0
Cc1noc(C)c1NC(=O)Nc1ccc2c(c1)C(=O)N([C@@H](C)CO)C[C@@H](C)[C@@H](CN(C)Cc1ccc(Cl)c(Cl)c1)OCCCC[C@@H](C)O2 | 30* | 0 | 0 | 2 | -3
C[C@H](CO)N1C[C@H](C)[C@@H](CN(C)Cc2ccncc2)Oc2ccc(N(C)C)cc2C1=O | 47* | . | -1 | 2 | -3
C[C@H](CO)N1C[C@H](C)[C@@H](CN(C)Cc2ccc(C(F)(F)F)cc2)Oc2c(NS(C)(=O)=O)cccc2C1=O | -3 | 198* | . | 3 | .
CC(=O)N(C)C[C@@H]1Oc2ncc(C#CCC3CCCC3)cc2C(=O)N([C@@H](C)CO)C[C@H]1C | 3 | -5 | 0 | 0 | -4
Cc1cccc(C)c1NS(=O)(=O)c1ccc(OCCNS(C)(=O)=O)cc1 | 5 | . | 43* | 0 | -2
SMILES | DENV2 CPE | E-sel inducer | FGF22 binding | CFTR F508del cor | ERAP1 HTS inh
CCS(=O)(=O)N1CCC(C(=O)NCc2ccc(OC)cc2)CC1 | 3 | . | 43* | -1 | 1
CCNC(=O)[C@@H]1[C@@H](CO)[C@@H]2Cn3c(ccc(-c4ccccc4OC)c3=O)[C@@H]2N1S(C)(=O)=O | -7 | 0 | 0 | -3 | -1
CCOc1ccc2[nH]c3ncccc3c(=O)c2c1 | 30* | 0 | 0 | 6 | -1
O=C(CN1C(=O)NC2(CCCC2)C1=O)N1CCc2ccccc2C1 | 2 | 1 | 43* | 2 | -1
Cc1ccc(S(=O)(=O)N[C@H]2CC[C@H](CC(=O)NCc3ccc(Cl)c(Cl)c3)O[C@H]2CO)cc1 | -4 | 0 | 0 | 1 | -4
C[C@@H]1CCCCO[C@@H](CN(C)Cc2ccc(Cl)c(Cl)c2)[C@@H](C)CN([C@@H](C)CO)C(=O)c2cc(NS(=O)(=O)c3cn(C)cn3)ccc2O1 | 0 | 0 | 0 | 4 | -3
CCN1/C(=C/C(C)=C/c2sc3ccccc3[n+]2CC)Sc2ccccc21 | -4 | 155* | 0 | -13 | -3
OC1(c2cccs2)CN(c2ccccc2)C2=[N+]1CCCC2 (configuration not stated) | -2 | 4 | 43* | 0 | 0
CO[C@@H]1CN(C)C(=O)c2cc(NC(=O)C3CCCCC3)ccc2OC[C@H](C)N(C)C[C@@H]1C | -4 | 0 | 0 | -1 | 1
COc1ccc(Cc2c(-c3ccco3)nc3ccc(Br)cn23)c(C)c1 | ? | 2 | 0 | -2 | .
CCOc1ccc(-c2nc(S(=O)(=O)c3ccccc3)c(N3CCOCC3)o2)cc1 | -1 | 2 | 0 | -5 | 4
COc1ccc(NC(=O)Nc2ccc3c(c2)C(=O)N([C@@H](C)CO)C[C@@H](C)[C@H](CN(C)S(=O)(=O)c2c(C)noc2C)OCCCC[C@H](C)O3)cc1 | -10 | 0 | 0 | 1 | .
CCn1c(CNC(=O)c2ccco2)nnc1SCC(=O)c1ccc(OC)cc1 | -3 | 0 | 43* | 0 | -2
CCC/C(=C1/c2ccccc2C(=O)N1c1ccccc1)c1c(C)noc1C | -4 | 0 | 43* | 4 | 1
O=C(c1ccccn1)N1CC(=O)N2[C@H](CO)[C@@H](c3ccc(C#Cc4ccccc4)cc3)[C@@H]2C1 | 52* | 0 | . | 2 | 1
CCCN1[C@@H]2Cn3c(ccc(-c4cccnc4)c3=O)[C@H]1[C@@H](C(=O)NCCc1cn(C)cn1)[C@@H]2CO | -1 | 1 | 0 | . | 31*
O=C(C1CCCC1)N1CC[C@@H]2[C@H]1c1cc(Br)ccc1N[C@@H]2CO | -7 | 0 | . | 7 | .
COc1ccccc1/C=N/NC(=O)c1ccc(CN2C(=O)c3cccc4cccc2c34)cc1 | 0 | 0 | 0 | 0 | .
